Hits are enriched below; roughly 4.5% of the tested compounds scored in any of these assays.
OX1R antag-1 = antagonists of human orexin 1 receptor (OX1R); inhibition, % at 6.6 µM; OX1R-expressing cells, FRET antagonist read-out; AID 485270; O43613; 330,000 tested, 1.8% active; in the data active means inhibition mostly above about 38%, no sharp cut-off; inactive means mostly below about 40%;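 further: 0% = agonist challenge alone and 100% = reference antagonist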
Target sequence (O43613 whole entry, looked up): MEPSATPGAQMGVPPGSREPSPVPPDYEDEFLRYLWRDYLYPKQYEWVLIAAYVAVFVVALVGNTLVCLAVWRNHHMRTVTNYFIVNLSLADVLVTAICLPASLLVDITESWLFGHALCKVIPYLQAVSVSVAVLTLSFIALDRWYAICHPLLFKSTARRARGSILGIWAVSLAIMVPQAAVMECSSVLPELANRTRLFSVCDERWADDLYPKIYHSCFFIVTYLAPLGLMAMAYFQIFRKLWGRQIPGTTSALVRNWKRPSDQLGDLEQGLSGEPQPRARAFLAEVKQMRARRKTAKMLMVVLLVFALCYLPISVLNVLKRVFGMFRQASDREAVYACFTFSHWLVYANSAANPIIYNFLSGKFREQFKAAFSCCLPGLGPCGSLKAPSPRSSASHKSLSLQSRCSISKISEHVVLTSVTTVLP
TAAR1 antagonist = human TAAR1 antagonism; Q96RJ0; CHO RD-HGA16 TAAR1, Fluo-8 calcium fluorescence, antagonist; inhibition, % at 3 µM; 360,000 tested, 1.5% active; AID 624466;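 active means inhibition above a per-plate cutoff, the mean inhibition of test compounds on that plate plus 3 SD, cut at about 49% in these data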;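 further: 0% = DMSO plus EC80 beta-PEA response and 100% = DMSO alone without agonist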
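System: CHO RD-HGA16 cells bearing hTAAR1. Reagent: EC80 β-phenethylamine stimulus. Schedule: seeding 17-24 h prior, 75-min 37 °C, 30-min RT dye loading. Signal: Fluo-8 intracellular calcium dye fluorescence, real-time kinetic reads. Read-out: % inhibition from peak post-agonist over basal fluorescence ratio. Benchmarks: vehicle wells and EC80 agonist wells. Replicates: n of 1.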
CHO parental Ca = counter-screen: ATP calcium response change in parental CHO cells; parental CHO-K1, ATP-induced calcium, Fluo-8 fluorescence; inhibition, % at 5.6 µM; 330,000 tested, 0.63% active; AID 463079;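 active means inhibition above that plate's mean sample inhibition plus 3 SD, cut at about 26% in these data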;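 further: 0% = ATP-challenged DMSO wells and 100% = DMSO wells without ATP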
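material = parental CHO cells | also added = ATP as calcium-mobilizing challenge | dosing = single point at 5.6 µM | detection = intracellular calcium via Fluo-8 no-wash fluorescent dye | read-out = % inhibition | benchmarks = low control ATP plus DMSO, high control DMSO only | repeats = one well per compound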
TAAR1 ag = human TAAR1 agonism; Q96RJ0; CHO RD-HGA16 TAAR1, Fluo-8 calcium fluorescence; vehicle wells 0%, saturating PEA agonist 100%; activation, % at 3 µM; 360,000 tested, 0.99% active;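 active means activation above the mean activation of all test compounds in the run plus 3 SD, cut at about 38% in these data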
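Signal – calcium-sensitive Fluo-8 signal, excitation 470-495, emission 515-575 nm · System – RD-HGA16 (CHO) cells co-expressing Gα16 and hTAAR1 · Incubation – 17-24 h seeding, 75 min 37 °C dye, 30 min RT · Compound dosing – 3 µM single concentration · Repeats – no replicates (n 1)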
GPR7 antagonist = blocks human GPR7 receptor signaling | 290,000 tested, 1.1% active | AID 1861 | inhibition, % at 4.4 µM | P48145 | GPR7-expressing cells, fluorescence antagonist assay; in the data active means inhibition above about 16%, passing the limit was not always enough;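 further: cells stimulated with the agonist NPW; 0% = agonist with vehicle and 100% = vehicle without agonist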
OX1R antag-2 = blocks the human orexin 1 receptor; O43613; CHO/OX1R cells, Fluo-8 calcium fluorescence, orexin A; inhibition, % at 5 µM; 330,000 tested, 0.43% active; AID 434989;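 active means inhibition above its plate's threshold, mean inhibition of all tested compounds on the plate plus 3 SD, cut at about 37% in these data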;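 further: 0% = orexin A challenge wells and 100% = SB-334867-A antagonist wells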
TAAR1 ag confirm = confirmation of human TAAR1 agonists. shares compounds with TAAR1 ag. CHO RD-HGA16 TAAR1, Fluo-8 calcium fluorescence; scaled: DMSO 0%, maximal phenethylamine 100%. activation, % at 3 µM. 2,400 tested, 82% active;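 active means activation above a cutoff set at the run's mean compound activation plus 3 SD, cut at about 39% in these data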
Ga16 ag counter = counter-screen for TAAR1 agonists: nonselective agonists in parental cells. activation, % at 3 µM. CHO-Ga16 parental, Fluo-8 calcium fluorescence; normalized to maximal ATP response, DMSO zero. shares compounds with TAAR1 ag. 2,400 tested, 50% active;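 active means activation above the run cutoff, the mean activation over all tested wells plus 3 SD, cut at about 12% in these data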;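 further: 0% = DMSO wells and 100% = maximal ATP response on the peak over basal ratio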
TAAR1 desens = counter-screen for human TAAR1 agonists: agonists that desensitize TAAR1; shares compounds with TAAR1 ag; CHO RD-HGA16 hTAAR1, Fluo-8 calcium, beta-PEA response inhibition; inhibition, % at 3 µM; 2,400 tested, 46% active;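 active means inhibition above the run cutoff, the mean inhibition of all test compounds plus 3 SD, cut at about 49% in these data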;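 further: beta-PEA stimulus applied at its EC80; loss of beta-PEA calcium signal after compound pretreatment read as receptor desensitization; 0% = DMSO with beta-PEA at EC80 and 100% = DMSO alone without agonist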
Ga16 nonsel ant = counter-screen for TAAR1 agonists: nonselective Ga16 antagonists. shares compounds with TAAR1 ag. inhibition, % at 3 µM. 2,400 tested, 39% active. CHO-Ga16 ATP-induced calcium, Fluo-8 fluorescence. AID 651952;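 active means inhibition above the plate's mean compound inhibition plus 3 SD, computed per plate, cut at about 22% in these data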;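 further: 0% = EC80 ATP with DMSO and 100% = DMSO wells without ATP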
* = called active by the depositor; / = no result shown.

SMILES | OX1R antag-1 | TAAR1 antagonist | CHO parental Ca | TAAR1 ag | GPR7 antagonist | OX1R antag-2 | TAAR1 ag confirm | Ga16 ag counter | TAAR1 desens | Ga16 nonsel ant
CC(C)N(Cc1ccccc1)S(=O)(=O)c1n[nH]c(C(C)(C)C)n1 | / | -20 | / | 0 | / | / | / | / | / | /
COc1cc(/C=C2\C(=O)NN(c3ccccc3)C2=O)ccc1OCC(N)=O | 3 | -20 | -9 | 5 | -10 | -9 | / | / | / | /
COc1cc(CNCCc2ccccc2F)ccc1OCc1ccc(Cl)nc1 | 7 | 36 | -12 | 73* | -1 | -22 | 77* | 10 | 57* | 20
COc1cc(/C=N/NC(=O)C2(O)c3ccccc3-c3ccccc32)ccc1O | 7 | -4 | -17 | 1 | -6 | -24 | / | / | / | /
CCCOc1cc(NCc2ccccc2)c2ncn(C(C)C)c2c1 | 15 | -1 | -30 | 61* | / | -61 | 41* | 18* | 1 | -2
C=CCN1[C@@H](C)[C@H](c2ccccc2)Oc2cccc(NCCc3ccccc3)c2S1(=O)=O | / | 36 | / | 97* | / | / | 72* | 1 | 19 | 9
CCCOc1ccc(N2C(=O)CC(N3CCN(CCN=CC4C(=O)CC(C)(C)CC4=O)CC3)C2=O)cc1 (stereo not drawn) | 21 | -27 | -28 | 0 | -1 | -30 | / | / | / | /
COc1ccc2oc(C(=O)OCC(=O)NC(C)(C#N)C3CC3)c(C)c2c1 (stereo not drawn) | 2 | -5 | -2 | 3 | / | -31 | / | / | / | /
Clc1ccccc1Nc1nc(NCC2CC2)nc2ccsc12 | / | -2 | / | -2 | / | / | / | / | / | /
COc1ccc2oc(C(=O)OCC(=O)Nc3ccc(C)c(S(=O)(=O)N4CCOCC4)c3)c(C)c2c1 | / | -11 | / | -2 | / | / | / | / | / | /
O=C(Nc1ccccc1)Nc1ccc2ncoc2c1 | 26 | 6 | 4 | 59* | 8 | 3 | 88* | 9 | 61* | 12
NC(Cc1ccc(C(F)(F)F)cc1)c1csc(Nc2nncc3ccccc23)n1 (stereo not drawn) | / | 36 | / | 55* | / | / | 140* | 58* | 106* | 69*
CC(=O)O[C@@H]1C[C@@]2(C)[C@@H](CC[C@H]2[C@@H](C)/C=C\CC(C)C)C2=C[C@@H](O)[C@@]3(O)C[C@@H](O)[C@H](O)C[C@]3(CO)[C@]21O | / | 97* | / | 116* | / | / | 29 | 16* | 22 | 28*
O=c1cnnc(Nc2cccc(F)c2)[nH]1 | 20 | 37 | -2 | 64* | 6 | -15 | 74* | 0 | 48 | 12
Cc1cc(C)c2c(=O)n(CC(=O)NC3CCCC3)sc2n1 | 1 | 48 | 4 | 57* | -9 | 8 | 62* | 34* | 59* | 39*
Cc1ccc(C(=O)NC(C)c2ccc(F)cc2)cc1 (stereo not drawn) | 12 | -10 | 9 | 0 | -4 | 5 | / | / | / | /
O=C(COC(=O)c1cc2ccccc2cc1O)NCc1ccccc1 | 11 | 83* | 11 | 87* | / | 14 | 2 | 29* | 6 | 22*
CN1CCN(C(c2ccc(Br)cc2)c2cc(Cl)c3cccnc3c2O)CC1 (stereo not drawn) | 7 | -13 | 12 | 69* | -2 | 24 | 121* | 88* | 76* | 43*
CCN(CC)CCCN(C(=O)c1cccc(C)c1)c1nc(-c2ccc(OC)cc2)cs1 | 13 | -7 | -25 | 7 | -8 | -36 | / | / | / | /
CSCCC(C(=O)Nc1c(C)cccc1C)N1CCC(Cc2ccccc2)CC1 (stereo not drawn) | / | 19 | / | -1 | / | / | / | / | / | /
CS(=O)(=O)c1ccc(Cl)c(NC(=O)COC(=O)CCCN2C(=O)c3cccc4cccc(c34)C2=O)c1 | 23 | 4 | -15 | 1 | / | -20 | / | / | / | /
